From ChEMBL document CHEMBL1153573, “Synthesis of a series of N6-substituted adenosines with activity against trypanosomatid parasites” (Eur J Med Chem, 2009)
pIC50: −log10 of the molar value.

Tested on: Trypanosoma brucei rhodesiense
Test: Antitrypanosomal activity against Trypanosoma brucei rhodesiense STIB 900 after 72 hrs by alamar blue based microplate assay
Assay type: functional, organism-based
Settings: STIB 900, 72 h
Procedure, shortened: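 Bloodstream-form T. b. rhodesiense STIB 900, 10⁴ per well, in minimum essential medium with 2-mercaptoethanol and 15% heat-inactivated horse serum. Serial dilutions spanning […]. Incubated 37 °C, 5% CO₂, 72 h. Resazurin (Alamar Blue) then added and incubation continued. Fluorescence read at ex 536/em 588 nm as percent of control, IC50 calculated. Melarsoprol standard.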

Row | pIC50 | SMILES
1 | 3.88 | CC(=O)Nc1ccc(C(=O)NCCOCCNc2ncnc3c2ncn3[C@@H]2O[C@H](CO)[C@@H](O)[C@H]2O)cc1
2 | < 3.77 | COc1ccc(C(=O)NCCOCCNc2ncnc3c2ncn3[C@@H]2O[C@H](CO)[C@@H](O)[C@H]2O)cc1OC
3 | 4.30 | O=C(Cc1c(Cl)cccc1Cl)NCCOCCNc1ncnc2c1ncn2[C@@H]1O[C@H](CO)[C@@H](O)[C@H]1O
4 | 3.88 | COc1cccc(CC(=O)NCCOCCNc2ncnc3c2ncn3[C@@H]2O[C@H](CO)[C@@H](O)[C@H]2O)c1
5 | < 3.77 | O=C(Cc1cccc2ccccc12)NCCOCCNc1ncnc2c1ncn2[C@@H]1O[C@H](CO)[C@@H](O)[C@H]1O
6 | 4.87 | O=C(NCCOCCNc1ncnc2c1ncn2[C@@H]1O[C@H](CO)[C@@H](O)[C@H]1O)c1cccc(F)c1
7 | 3.78 | O=C(NCCOCCNc1ncnc2c1ncn2[C@@H]1O[C@H](CO)[C@@H](O)[C@H]1O)c1ccc(F)c(F)c1
8 | 5.00 | O=C(NCCOCCNc1ncnc2c1ncn2[C@@H]1O[C@H](CO)[C@@H](O)[C@H]1O)c1ccc(Oc2ccccc2)cc1

The remaining lines, values behind:

Row | SMILES | pIC50
9 | O=C(CCCOc1ccccc1)NCCOCCNc1ncnc2c1ncn2[C@@H]1O[C@H](CO)[C@@H](O)[C@H]1O | 5.47
10 | CC(C)=CC(=O)NCCOCCNc1ncnc2c1ncn2[C@@H]1O[C@H](CO)[C@@H](O)[C@H]1O | 3.90
11 | O=C(CCCc1ccccc1)NCCOCCNc1ncnc2c1ncn2[C@@H]1O[C@H](CO)[C@@H](O)[C@H]1O | 5.40
12 | O=C(NCCOCCNc1ncnc2c1ncn2[C@@H]1O[C@H](CO)[C@@H](O)[C@H]1O)C(c1ccccc1)c1ccccc1 | 4.07
13 | O=C(CCCc1ccc([N+](=O)[O-])cc1)NCCOCCNc1ncnc2c1ncn2[C@@H]1O[C@H](CO)[C@@H](O)[C@H]1O | 4.05
14 | COc1ccc(CC(=O)NCCOCCNc2ncnc3c2ncn3[C@@H]2O[C@H](CO)[C@@H](O)[C@H]2O)cc1OC | 5.04
15 | O=C(CCCc1c[nH]c2ccccc12)NCCOCCNc1ncnc2c1ncn2[C@@H]1O[C@H](CO)[C@@H](O)[C@H]1O | 4.42
